From ChEMBL document CHEMBL4270591, “Exploitation of new chalcones and 4H-chromenes as agents for cancer treatment” (Eur J Med Chem, 2018)
Calls of active or inactive are those of the source. No cut-off for these calls is given here.

Columns and labels:
Hs-578T [1] = assay: Anticancer activity against human Hs 578T cells assessed as cell viability at 10 uM after 72 hrs by sulforhodamine B assay relative to control; assay type: functional; conditions: read-out: Activity
MCF7 [2] = assay: Anticancer activity against human MCF7 cells assessed as cell viability at 30 uM after 72 hrs by sulforhodamine B assay relative to control; assay type: functional; conditions: MCF7, 72 h, read-out: Activity
[3] = Cytotoxicity against human MCF10A cells assessed as cell viability at 30 uM after 72 hrs by sulforhodamine B assay relative to control; assay type: cell-based, MCF-10A; conditions: read-out: Activity
MCF7 [4] = assay: Induction of apoptosis in human MCF7 cells assessed as increase in Bim level at IC50 after 24 hrs by Western blot analysis; assay type: functional, cell-based
Outline: (§1)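 MCF-7 cells at 70-80% confluence were treated at IC50 or with 0.5% DMSO for 24 h. Lysis in Tris/NaCl/EDTA buffer with NP-40, Triton X-100, phosphatase and protease inhibitors. 20 µg protein run on 12% SDS-PAGE and transferred to nitrocellulose. Probed overnight at 4 °C with anti-PARP (1:500) or anti-BIM (1:1000), then HRP secondaries and chemiluminescence. At least two independent experiments.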

Hs-578T [5] = assay: Anticancer activity against human Hs 578T cells after 72 hrs by sulforhodamine B assay; assay type: functional, cell-based
Outline: (§2)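 Cells seeded at 3000 cells/100 µL per well, left to adhere overnight (18-20 h), then exposed to a range of compound concentrations for 72 h. Vehicle control was 0.5% DMSO. Cytotoxicity was read by sulforhodamine B at 490 nm, with 690 nm as background. IC50 came from sigmoidal variable-slope nonlinear regression on log-transformed data, from at least three independent experiments, each in triplicate.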

MCF7 [6] = assay: Induction of apoptosis in human MCF7 cells assessed as increase in early apoptotic cells at IC50 after 48 hrs by Annexin-V-FITC/propidium iodide staining based flow cytometry; assay type: functional, cell-based
Outline: (§3)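 Floating and adherent cells were pooled and resuspended in binding buffer. Staining with FITC-annexin V and PI for 15 min at room temperature in the dark, followed by flow cytometry quadrant analysis normalised to untreated cells. Two independent experiments, triplicates within each.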

MCF7 [7] = assay: Induction of apoptosis in human MCF7 cells assessed as increase in cleaved PARP level at IC50 after 24 hrs by Western blot analysis; assay type: functional, cell-based; outline: as §1
MCF-10A [8] = assay: Cytotoxicity against human MCF10A cells after 72 hrs in presence of doxorubicin by sulforhodamine B assay; assay type: cell-based
Hs-578T [9] = assay: Anticancer activity against human Hs 578T cells assessed as cell viability at 30 uM after 72 hrs by sulforhodamine B assay relative to control; assay type: functional; conditions: read-out: Activity
MCF7 [10] = assay: Induction of apoptosis in human MCF7 cells assessed as decrease in Bcl-xL level at IC50 after 48 hrs by Western blot analysis
MCF-10A [11] = assay: Cytotoxicity against human MCF10A cells after 72 hrs by sulforhodamine B assay; assay type: cell-based; outline: as §2
MCF7 [12] = assay: Antiproliferative activity against human MCF7 cells after 72 hrs in presence of doxorubicin by sulforhodamine B assay; assay type: functional, cell-based; conditions: MCF7, 72 h
[13] = Selectivity index, ratio of IC50 for human MCF10A cells in presence of doxorubicin to IC50 for human MCF7 cells in presence of doxorubicin; assay type: toxicity; conditions: MCF10A cells and MCF7 cells, read-out: Ratio IC50
MCF7 [14] = assay: Cell cycle arrest in human MCF7 cells assessed as DNA fragmentation at IC50 after 48 hrs by propidium iodide staining based flow cytometry; assay type: functional
Outline: (§4)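 MCF-7 cells seeded at 2.5×10^5 per well and grown overnight. […] Cells fixed in 70% ethanol for at least 30 min at 4 °C, then stained with PI (50 µg/mL) plus RNase A and Triton X-100 for 1 h in the dark at […]. Flow cytometry with 488 nm excitation gave the phase distribution. Two independent biological replicates.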

MCF7 [15] = assay: Antiproliferative activity against human MCF7 cells at IC50 after 48 hrs by Brdu incorporation assay relative to control; assay type: functional
Outline: (§5)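 Labelling with 20 µM BrdU (final) for 6 h. FixDenat 30 min, then anti-BrdU-POD 90 min at room temperature. Substrate colour for 5-10 min, stopped with H2SO4, absorbance at 450 nm (reference 690 nm). Cell-free blanks included. At least three independent experiments in triplicate.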

MCF7 [16] = assay: Anticancer activity against human MCF7 cells after 72 hrs by sulforhodamine B assay; assay type: functional, cell-based; conditions: MCF7, 72 h; outline: as §2
MCF7 [17] = assay: Induction of apoptosis in human MCF7 cells assessed as increase in late apoptotic cells at IC50 after 48 hrs by Annexin-V-FITC/propidium iodide staining based flow cytometry; assay type: functional, cell-based; outline: as §3
[18] = Cytotoxicity against human MCF10A cells assessed as cell viability at 10 uM after 72 hrs by sulforhodamine B assay relative to control; assay type: cell-based, MCF-10A; conditions: read-out: Activity
MCF7 [19] = assay: Induction of microtubule disruption in human MCF7 cells at IC50 after 12 hrs by DAPI staining based microscopic analysis; assay type: cell-based
Outline: (§6)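 MCF-7 cells seeded at 2.0×10^5 per well and incubated overnight. Treatment at IC50 for 12 h, with 0.5% DMSO vehicle and paclitaxel (2 µM) as reference. Fixation in methanol for 20 min at -20 °C and blocking in 5% BSA. β-tubulin antibody (1:200) for 2 h, fluorescent secondary for 1 h, and DAPI nuclear counterstain. Confocal imaging with a 60x oil objective, 405/488 nm excitation.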

MCF7 [20] = assay: Cell cycle arrest in human MCF7 cells assessed as accumulation at sub-G0/G1 phase at IC50 after 48 hrs by propidium iodide staining based flow cytometry; assay type: functional; outline: as §4
MCF7 [21] = assay: Anticancer activity against human MCF7 cells assessed as cell viability at 10 uM after 72 hrs by sulforhodamine B assay relative to control; assay type: functional; conditions: MCF7, 72 h, read-out: Activity
MCF7 [22] = assay: Antimigratory activity against human MCF7 cells assessed as reduction in cell migration at half IC50 to IC50 after 12 to 48 hrs by microscopy based wound healing assay; assay type: functional
Outline: (§7)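 Wound healing: MCF-7 cells plated at 9.0 × 10^5 per 2 mL and grown overnight to confluence. Two scratches made with a pipette tip, then wash with PBS. Treatment at IC50 or ½ IC50, or 0.5% DMSO. Four positions per wound were imaged at 0, 12, 24 and 48 h at 100x. Migration distances were measured and normalised to control. Three independent experiments.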

MCF7 [23] = assay: Induction of apoptosis in human MCF7 cells at IC50 after 48 hrs by Annexin-V-FITC/propidium iodide staining based flow cytometry; assay type: functional, cell-based; outline: as §3
MCF7 [24] = assay: Cell cycle arrest in human MCF7 cells at IC50 after 48 hrs by propidium iodide staining based flow cytometry; assay type: functional; outline: as §4
MCF7 [25] = assay: Induction of microtubule disruption in human MCF7 cells assessed as nuclei condensation at IC50 after 12 hrs by DAPI staining based microscopic analysis; assay type: cell-based
MCF7 [26] = assay: Antimigratory activity against human MCF7 cells assessed as reduction in cell migration at half IC50 to IC50 after 48 hrs by microscopy based wound healing assay relative to control; assay type: functional; design: scale not given: the % may be the effect or the level left; outline: as §7
MCF7 [27] = assay: Inhibition of beta-tubulin polymerization in human MCF7 cells assessed as increase in beta-tubulin levels at IC50 after 24 hrs by Western blot analysis; assay type: cell-based
MCF7 [28] = assay: Cell cycle arrest in human MCF7 cells assessed as reduction in G0/G1 population at IC50 after 48 hrs by propidium iodide staining based flow cytometry; assay type: functional; outline: as §4
MCF7 [29] = assay: Induction of microtubule disruption in human MCF7 cells assessed as cell rounding at IC50 after 12 hrs by DAPI staining based microscopic analysis; outline: as §6
MCF7 [30] = assay: Cell cycle arrest in human MCF7 cells assessed as accumulation at G2/M phase at IC50 after 48 hrs by propidium iodide staining based flow cytometry; assay type: functional; outline: as §4
MCF7 [31] = assay: Induction of microtubule disruption in human MCF7 cells assessed as nuclei contraction at IC50 after 12 hrs by DAPI staining based microscopic analysis; assay type: cell-based
MCF7 [32] = assay: Induction of microtubule disruption in human MCF7 cells assessed as cell shrinkage at IC50 after 12 hrs by DAPI staining based microscopic analysis; outline: as §6
MCF7 [33] = assay: Induction of microtubule disruption in human MCF7 cells assessed as cell detachment at IC50 after 12 hrs by DAPI staining based microscopic analysis; outline: as §6
MCF7 [34] = assay: Antiproliferative activity against human MCF7 cells at half IC50 to IC50 after 24 to 48 hrs by Brdu incorporation assay; assay type: functional, cell-based; outline: as §5

SMILES | viability at 10 µM (Hs-578T [1]) [%] | viability at 30 µM (MCF7 [2]) [%] | viability at 72 h, 30 µM [3] [%] | Activity (MCF7 [4]) | IC50 (Hs-578T [5]) [µM] | Activity (MCF7 [6]) | Activity (MCF7 [7]) | IC50 (MCF-10A [8]) [nM] | viability at 30 µM (Hs-578T [9]) [%] | Activity (MCF7 [10]) | IC50 (MCF-10A [11]) [µM] | IC50 (MCF7 [12]) [nM] | selectivity ratio [13] | Activity (MCF7 [15]) [%] | IC50 (MCF7 [16]) [µM] | Activity (MCF7 [17]) | viability at 72 h, 10 µM [18] [%] | Activity (MCF7 [19]) | viability at 10 µM (MCF7 [21]) [%] | Activity (MCF7 [22]) | further results
COc1cccc(C(=O)/C=C/c2cc(Br)ccc2O)c1 | 38.5 | 28.3 | 66.3 | Active | 7.27 | Active | Active | > 60000 | 55.8 | Active | 40.6 | 420 | > 142 | >50 | 5.07 | Active | 33.8 | inactive | 26.9 | inactive | Activity (MCF7 [14]): Active; Activity (MCF7 [20]): Active
Cc1ccc(C(=O)/C=C/c2cc(Cl)ccc2O)cc1 | 66.3 | 27.7 | 51.1 | Active | 4.8 | – | Active | 1100 | 70.5 | Active | 24.2 | 270 | 3.07 | >50 | 3.98 | – | 33.5 | inactive | 36.8 | inactive | Activity (MCF7 [23]): inactive; Activity (MCF7 [24]): inactive
COc1cccc(C(=O)CC2C(C#N)=C(N)Oc3c(OC)cc(Br)cc32)c1 (configuration not stated) | 46.1 | 33.9 | 46.3 | Active | 4.52 | Active | Active | 1580 | 83.3 | Active | 18.9 | 110 | 13.4 | 20 | 3.65 | Active | 32.3 | – | 55.9 | – | Activity (MCF7 [25]): Active; Activity (MCF7 [26]): 50%; inhibition (MCF7 [27]): Active; Activity (MCF7 [28]): Active; Activity (MCF7 [29]): Active; Activity (MCF7 [30]): Active; Activity (MCF7 [31]): Active; Activity (MCF7 [32]): Active; Activity (MCF7 [33]): Active
Cc1ccc(C(=O)/C=C/c2cc(Br)ccc2O)cc1 | 55.8 | 31.8 | 49.4 | – | 1.6 | – | – | – | 46.7 | – | 6.52 | – | – | – | 2 | – | 32.4 | – | 27.3 | – | –
COc1cccc(C(=O)CC2C(C#N)=C(N)Oc3ccc(Br)cc32)c1 (configuration not stated) | 71.5 | 34.4 | 43.7 | – | 10.3 | – | – | – | 37.9 | – | 18.9 | – | – | – | 5.94 | – | 101 | – | 51.2 | – | –
O=C(/C=C/c1cc(Br)ccc1O)c1ccc(Br)cc1 | 63.5 | 28.3 | 47.6 | Active | 5.88 | – | Active | 15100 | 124 | Active | 29.3 | 280 | 53 | – | 3.82 | – | 32.8 | inactive | 28.7 | inactive | Activity (MCF7 [23]): inactive; Activity (MCF7 [24]): inactive; Activity (MCF7 [34]): inactive
